What all share (assay type): functional, cell-based
For test [1], the system named is KM-20L2. In words: Cytotoxicity against human KM20L2 cells after 72 hrs by MTT assay. To be noted: KM-20L2, 72 h. (Tetrazolium dyes change colour on reduction, which living cells bring about.)
In test [2] the test system is MH60. Description: Cytotoxicity against mouse MH60 cells after 72 hrs by MTT assay. To be noted: MH60, 72 h. The essentials:
(§1)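 Cells seeded per well in 0.2 mL culture medium: 2 × 10^4 cells for KB and HL-60, 5 × 10^3 cells for MH-60. Treated in triplicate with graded concentrations of test samples (5 µL added per well), then incubated 72 h at 37 °C in 5% CO2.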

For test [3], the system named is DU-145. Description: Cytotoxicity against human DU145 cells after 72 hrs by MTT assay. To be noted: DU-145, 72 h.
Test [4] has as its system BXPC-3. In words: Cytotoxicity against human BxPC3 cells after 72 hrs by MTT assay. To be noted: BXPC-3, 72 h.
The test system of test [5] is SF-268. Description: Cytotoxicity against human SF268 cells after 72 hrs by MTT assay. To be noted: SF-268, 72 h.
Test [6] deals with KB. In words: Cytotoxicity against human KB cells after 72 hrs by MTT assay. The procedure, abridged:
as §1

Test [7] deals with NCI-H460. Description: Cytotoxicity against human NCI-H460 cells after 72 hrs by MTT assay. To be noted: NCI-H460, 72 h.
Test [8] has as its system MCF7. In words: Cytotoxicity against human MCF7 cells after 72 hrs by MTT assay. The settings on record: MCF7, 72 h.
The test system of test [9] is HL-60. Description: Cytotoxicity against human HL60 cells after 72 hrs by MTT assay. To be noted: HL-60, 72 h. The procedure, abridged:
as §1

In brackets after ≈: the same amount, converted by molar mass.

Broadly, the IC50 is the concentration that gives 50% inhibition. The low end stands for inhibition by little substance, the high end for a need for much substance. As to `C[C@]12CC[C@H](O)C[C@H]1CC[C@@H]1[C@@H]2C[C@@H](O)[C@]2(C)[C@@H](c3ccc(=O)oc3)C[C@H]3O[C@]132`, the IC50 was 0.012 µg/mL (≈ 0.03 µM) in test [1]; over 25 µg/mL in test [2]; 0.041 µg/mL (≈ 0.102 µM) in [3]; 0.12 µg/mL (≈ 0.3 µM) in [4]; 0.046 µg/mL (≈ 0.115 µM) in test [5]; 0.97 µg/mL (≈ 2.42 µM) in test [6]. Also, the results for the 50% inhibitory concentration (IC50) in test [7], in [8] and in test [9] were 0.017 µg/mL (≈ 0.0424 µM), 0.066 µg/mL (≈ 0.165 µM) and 0.045 µg/mL (≈ 0.112 µM), respectively.
For `C[C@]12[C@H](CC[C@@H]3[C@@H]1CC[C@]1(C)[C@@H](c4ccc(=O)oc4)CC[C@]31O)C[C@@H](O)C[C@H]2O`, the IC50 was 0.011 µg/mL (≈ 0.0273 µM) in test [1]; over 25 µg/mL in test [2]; 0.005 µg/mL (≈ 0.0124 µM) in [3]; 0.024 µg/mL (≈ 0.0596 µM) in test [4]; 0.0044 µg/mL (≈ 0.0109 µM) in [5]; 0.19 µg/mL (≈ 0.472 µM) in test [6]. In addition, the figures for the IC50 in test [7], in test [8] and in [9] were 0.014 µg/mL (≈ 0.0348 µM), 0.012 µg/mL (≈ 0.0298 µM) and under 0.01 µg/mL, respectively.
On to `C[C@]12CC[C@H](OC=O)C[C@H]1CC[C@@H]1[C@@H]2CC[C@]2(C)[C@@H](c3ccc(=O)oc3)C[C@H]3O[C@]132`, for which the IC50 in [1] worked out at 0.54 µg/mL (≈ 1.31 µM); in test [2], 8.1 µg/mL (≈ 19.6 µM); in [3], 0.42 µg/mL (≈ 1.02 µM); in test [4] it was 1.6 µg/mL (≈ 3.88 µM); in test [5], 0.38 µg/mL (≈ 0.921 µM); in test [6], 3.4 µg/mL (≈ 8.24 µM). Also, the figures for the IC50 in test [7], in [8] and in test [9] were 0.53 µg/mL (≈ 1.28 µM), 0.6 µg/mL (≈ 1.45 µM) and 1 µg/mL (≈ 2.42 µM), respectively.
As to `C[C@]12CC[C@H](O)C[C@@]1(O)CC[C@@H]1[C@@H]2CC[C@]2(C)[C@@H](c3ccc(=O)oc3)[C@@H](O)[C@H]3O[C@]132` [DESACETYLCINOBUFOTALIN], the IC50 is over 25 µg/mL in [2], 10 µg/mL (≈ 24 µM) in [6] and 4.3 µg/mL (≈ 10.3 µM) in [9].
Take `C[C@]12CC[C@H]3[C@@H](CC[C@@H]4C[C@@H](O)CC[C@@]43CO)[C@]13O[C@@H]3C[C@@H]2c1ccc(=O)oc1`: the IC50 was 0.45 µg/mL (≈ 1.12 µM) in [1]; over 25 µg/mL in [2]; 0.38 µg/mL (≈ 0.949 µM) in test [3]; 0.63 µg/mL (≈ 1.57 µM) in test [4]; 0.25 µg/mL (≈ 0.624 µM) in test [5]; 1.2 µg/mL (≈ 3 µM) in test [6]. Besides, the figures for the concentration for half-maximal inhibition (IC50) in test [7], in test [8] and in [9] were 0.44 µg/mL (≈ 1.1 µM), 0.33 µg/mL (≈ 0.824 µM) and 0.48 µg/mL (≈ 1.2 µM), respectively.
Regarding `C[C@]12CC[C@H]3[C@@H](CC[C@@H]4C[C@@H](O)CC[C@@]43C=O)[C@@]1(O)CC[C@@H]2c1ccc(=O)oc1`, the half-inhibitory concentration (IC50) in test [1] was 0.0082 µg/mL (≈ 0.0205 µM); in [2], over 25 µg/mL; in test [3], 0.0046 µg/mL (≈ 0.0115 µM); in test [4], 0.014 µg/mL (≈ 0.035 µM); in test [5], 0.0047 µg/mL (≈ 0.0117 µM); in test [7], 0.018 µg/mL (≈ 0.0449 µM). The IC50 in test [8] is 0.0072 µg/mL (≈ 0.018 µM); in test [9] it was under 0.01 µg/mL.
For `CC(=O)O[C@H]1[C@H]2O[C@]23[C@@H]2CC[C@]4(O)C[C@@H](O)CC[C@]4(C)[C@H]2CC[C@]3(C)[C@H]1c1ccc(=O)oc1` [CINOBUFOTALIN], the IC50 in [2] was over 25 µg/mL; in [6], 0.37 µg/mL (≈ 0.807 µM); in test [9] it was 0.047 µg/mL (≈ 0.102 µM).
For `CC(=O)O[C@H]1[C@H]2O[C@]23[C@@H]2CC[C@@H]4C[C@@H](O)CC[C@]4(C)[C@H]2C[C@@H](O)[C@]3(C)[C@H]1c1ccc(=O)oc1`, the IC50 was over 25 µg/mL in test [2], 0.79 µg/mL (≈ 1.72 µM) in test [6] and under 0.01 µg/mL in test [9].
The like results for `C[C@]12CC[C@H]3[C@@H](CC[C@@H]4C[C@@H](O)CC[C@@]43CO)[C@]13O[C@@H]3[C@H](O)[C@@H]2c1ccc(=O)oc1` were, in that order, over 25 µg/mL, 3.9 µg/mL (≈ 9.36 µM) and 0.49 µg/mL (≈ 1.18 µM).
The like results for `CC(=O)O[C@H]1C[C@]2(O)[C@@H]3CC[C@@H]4C[C@@H](O)CC[C@]4(C)[C@H]3CC[C@]2(C)[C@H]1c1ccc(=O)oc1` [BUFOTALIN] were, in that order, over 25 µg/mL, 0.19 µg/mL (≈ 0.427 µM) and under 0.01 µg/mL.
Regarding `C[C@]12CC[C@H](O)C[C@H]1CC[C@@H]1[C@@H]2CC[C@]2(C)[C@@H](c3ccc(=O)oc3)CC[C@]12O` [BUFALIN], the figures for the IC50 in [2], in test [6] and in test [9] were over 25 µg/mL, 0.67 µg/mL (≈ 1.73 µM) and under 0.01 µg/mL, respectively.
As to `C[C@]12CC[C@H]3[C@@H](CC[C@@H]4C[C@@H](O)CC[C@@]43C=O)[C@]13OC3[C@H](O)[C@@H]2c1ccc(=O)oc1` (some centres not stated), the IC50 in test [1] is over 1 µg/mL; in test [2] it was over 25 µg/mL; in [3], over 1 µg/mL; in test [4] it was over 1 µg/mL; in test [5] it was over 1 µg/mL; in test [6] it was 0.65 µg/mL (≈ 1.57 µM). Besides, the IC50 in [7] is over 1 µg/mL; in [8], over 1 µg/mL; in test [9], 3 µg/mL (≈ 7.24 µM).
Consider `C[C@]12CC[C@H](O)C[C@H]1CC[C@@H]1[C@@H]2CC[C@]2(C)[C@@H](c3ccc(=O)oc3)[C@@H](O)C[C@]12O` [DESACETYLBUFOTALIN], for which the IC50 in [2] is over 25 µg/mL; in test [6] it was 0.79 µg/mL (≈ 1.96 µM); in test [9], 0.025 µg/mL (≈ 0.0621 µM).
For the compound `C[C@]12CC[C@H](O)C[C@H]1CC[C@@H]1[C@@H]2CC[C@]2(C)[C@@H](c3ccc(=O)oc3)C[C@H]3O[C@]132` [BUFOGENIN], the figures for the IC50 in [2], in test [6] and in [9] were 10 µg/mL (≈ 26 µM), 1.3 µg/mL (≈ 3.38 µM) and 0.5 µg/mL (≈ 1.3 µM), respectively.
As for `CC(=O)O[C@H]1[C@H]2O[C@]23[C@@H]2CC[C@@H]4C[C@@H](O)CC[C@]4(C)[C@H]2CC[C@]3(C)[C@H]1c1ccc(=O)oc1` [CINOBUFAGIN], the results for the IC50 in test [2], in test [6] and in test [9] were over 25 µg/mL, 0.21 µg/mL (≈ 0.475 µM) and under 0.01 µg/mL, respectively.
On to `C[C@]12CC[C@H](O)C[C@H]1CC[C@@H]1[C@@H]2CC[C@]2(C)[C@@H](c3ccc(=O)oc3)[C@@H](O)[C@H]3O[C@]132` [DESACETYLCINOBUFAGIN], for which the IC50 in test [2] was over 25 µg/mL; in test [6], 0.44 µg/mL (≈ 1.1 µM); in [9], 1 µg/mL (≈ 2.5 µM).
As to `C[C@]12CC[C@H](O)C[C@H]1CC[C@@H]1[C@@H]2[C@H](O)C[C@]2(C)[C@@H](c3ccc(=O)oc3)CC[C@]12O` [GAMABUFOTALIN], the IC50 in [2] was over 25 µg/mL; in [6] it was 0.75 µg/mL (≈ 1.86 µM); in test [9], 0.014 µg/mL (≈ 0.0348 µM).
In the case of `CC(=O)O[C@H]1C[C@]2(O)[C@@H]3CC[C@]4(O)C[C@@H](O)CC[C@]4(C)[C@H]3CC[C@]2(C)[C@H]1c1ccc(=O)oc1`, the IC50 in test [1] is 0.034 µg/mL (≈ 0.0738 µM); in test [2], over 25 µg/mL; in [3], 0.024 µg/mL (≈ 0.0521 µM); in [4], 0.11 µg/mL (≈ 0.239 µM); in [5], 0.033 µg/mL (≈ 0.0717 µM); in test [6], 0.2 µg/mL (≈ 0.434 µM). The IC50 in test [7] is 0.048 µg/mL (≈ 0.104 µM); in test [8], 0.046 µg/mL (≈ 0.0999 µM); in test [9], under 0.01 µg/mL.
With `CC(=O)O[C@H]1[C@H]2O[C@]23[C@@H]2C[C@H](O)[C@@H]4C[C@@H](O)CC[C@]4(C)[C@H]2CC[C@]3(C)[C@H]1c1ccc(=O)oc1`, the 50% inhibitory concentration (IC50) in test [1] was 0.28 µg/mL (≈ 0.611 µM); in test [2], over 25 µg/mL; in test [3], 0.21 µg/mL (≈ 0.458 µM); in test [4] it was 0.46 µg/mL (≈ 1 µM); in [5], 0.32 µg/mL (≈ 0.698 µM); in test [6], 0.87 µg/mL (≈ 1.9 µM). In addition, the IC50 in [7] was 0.74 µg/mL (≈ 1.61 µM); in [8], 0.36 µg/mL (≈ 0.785 µM); in test [9], 0.038 µg/mL (≈ 0.0829 µM).
Regarding `C[C@]12CC[C@H](O)C[C@@]1(O)CC[C@@H]1[C@@H]2CC[C@]2(C)[C@@H](c3ccc(=O)oc3)CC[C@]12O` [TELOCINOBUFAGIN], the IC50 in test [2] is over 25 µg/mL; in test [6], 1.3 µg/mL (≈ 3.23 µM); in [9] it was under 0.01 µg/mL.

The values are drawn from ChEMBL document CHEMBL1155761, “Isolation and structure of five new cancer cell growth inhibitory bufadienolides from the Chinese traditional drug Ch'an Su” (J Nat Prod, 2001).
